Hit rate of the full screen: of about 360,000 compounds, about 1,400 (0.39%) were called active.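 How the source made its calls: active means pattern-corrected inhibition above about 35%, with an unprinted fluorescence ratio check between 0.5 and 1.5 (limit read from the data, passing the limit was not always enough); inactive means the rest.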 Many of the other results were omitted from the sample, so actives are more common in it than they were.

Sequence of COP9 signalosome complex subunit 5 (Homo sapiens) (Q92905 whole entry, looked up, one chain of several): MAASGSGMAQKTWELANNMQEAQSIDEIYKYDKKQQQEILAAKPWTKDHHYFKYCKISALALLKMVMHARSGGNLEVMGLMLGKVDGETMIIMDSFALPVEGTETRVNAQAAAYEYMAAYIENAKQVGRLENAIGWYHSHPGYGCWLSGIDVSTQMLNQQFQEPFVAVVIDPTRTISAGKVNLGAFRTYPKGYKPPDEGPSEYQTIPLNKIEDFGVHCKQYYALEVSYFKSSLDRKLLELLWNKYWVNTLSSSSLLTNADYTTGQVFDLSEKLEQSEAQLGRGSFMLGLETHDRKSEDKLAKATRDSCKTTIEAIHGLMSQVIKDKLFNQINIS

The target of the experiment is COP9 signalosome complex subunit 5 (Homo sapiens) (UniProt Q92905). As to the kind of experiment: CSN5 deneddylase inhibitors on cullin-RING ligase – biochemical, fluorescence polarization, uHTS, primary screen (AID 651999).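 Further: 0% = enzyme with substrate and 100% = substrate without enzyme.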 Conditions: Purified CSN, SCF-Nedd8-OG deneddylation, at 12.5 µM, active compounds read high. The method in brief:
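Assay system: purified human Csn5 enzyme expressed in HEK293T cells; measure: % inhibition; also added: SCFSkp2-Nedd8OG substrate at 10 nM final; technique: fluorescence polarization; times: reaction 90 min, room temperature; medium: Tris buffer pH 7.5, NaCl, DTT, Tween-20, trehalose, ovalbumin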
On the technique in general: Fluorescence polarisation rises when a labelled molecule tumbles more slowly, as on binding a larger partner.
On to `CN(C)N=Nc1ccc2nc[nH]c2c1`, for which the inhibition is -1.48% (inactive). As for `O=C(NCc1ccncc1)C(=O)NCc1ccco1`, the inhibition is -6.34% (inactive).

As to `COc1ccc(NC(=O)C2CCC(CNc3c(N4CCCCC4)c(=O)c3=O)CC2)c(OC)c1` (configuration not stated), the inhibition was 1.79% (inactive). Take `CCN(/N=C/c1ccc(N(C)C)cc1)c1nc2ccccc2[nH]1`: the inhibition is -1.85% (inactive). On to `CCC(CC)C(=O)Nc1cccc(C(=O)N2CCCC2)c1`, for which the inhibition was 2.19% (inactive). In the case of `CC(=O)NCCn1c(SCC(=O)Nc2ccc(C)cc2)nc2ccccc2c1=O` it was -2.03% (inactive). In the case of `Cc1noc(NS(=O)(=O)c2ccc(N3CC(O)=C(c4ccccc4)C3=N)cc2)c1C` it was 2.49% (inactive). In the case of `CCc1ccccc1OCC(=O)Nc1ccc2c(c1)OCCO2` it was 1.42% (inactive). With `CCCCCCCC1(C)NC(=O)N(CC(=O)Nc2cc(C)on2)C1=O` (configuration not stated), the inhibition is -7.92% (inactive). In the case of `O=C1CSC(c2ccc(Cl)cc2)N1` (configuration not stated) it was -5.2% (inactive). In the case of `Cc1ccc(-c2ccc(CN3C(C)C(=O)N(Cc4cn(CCC5OCCCO5)nn4)CCS3(=O)=O)cc2)cc1` (configuration not stated) it was 0.07% (inactive).

For the compound `O=C(CC1SC(N2CCOCC2)=NC1=O)Nc1ccccc1F` (configuration not stated), the inhibition is -4.57% (inactive). For `Cc1cc2nc(-c3ccc(F)cc3)c(Cc3ccsc3)n2c(C)c1Br`, the inhibition was -4.07% (inactive). On to `C=CCn1c(=S)[nH]c2scc(-c3ccco3)c2c1=O`, for which the inhibition was 35.8% (active). In the case of `C/C(=N\NC(N)=S)c1cccnc1` it was -5.1% (inactive); in that of `Cn1ccnc1-c1nnn(-c2ccc(F)cc2)n1`, -1.15% (inactive); in that of `COc1ccc(C2OCC3(CO2)SC(=O)NC3=O)cc1OC` (configuration not stated), -7.79% (inactive).

For `Cc1ccc(OCCNC(=O)c2cccc(S(=O)(=O)N3CCN(Cc4ccccc4)CC3)c2)cc1`, the inhibition is -1.93% (inactive).

Regarding `C#CCOCCOCCOCCNc1nc(N2CCN(C(=O)C([C@@H](C)O)n3cc([C@@H](N)CCCCN)nn3)CC2)nc(N2CCN(C(=O)[C@H](CCCCN)n3cc(CN)nn3)CC2)n1` (some centres not stated), the inhibition was 37% (active). `O=C(COc1ccc([N+](=O)[O-])cc1)Nc1ccc(N2CCCC2)cc1`: the inhibition was 45.2% (active). In the case of `COc1ccc(CCN(Cc2cc3cccc(C)c3[nH]c2=O)C(=O)N2CCCC2)cc1OC` it was 2.45% (inactive); in that of `Cc1ccc(C(=O)O)cc1-c1ccc(/C=C2\SC(=O)N(CC(=O)Nc3ccc4c(c3)OCO4)C2=O)o1`, 102% (active); in that of `Cc1cccc(NC(=O)C2CC(=O)OC23CCCC3)c1` (configuration not stated), -1.93% (inactive). In the case of `CN(CC(=O)NC1CCCCC1)S(=O)(=O)c1cccc2cccnc12` it was -6.5% (inactive); in that of `O=C(CSc1nc2ccccc2c(=O)[nH]1)Nc1nc(-c2ccc(Br)cc2)cs1`, 55.8% (active); in that of `C=CCn1c(SCc2cccc(F)c2)nc2cc(C(=O)N3CCC(C(N)=O)CC3)ccc2c1=O`, 0.76% (inactive). As for `COc1ccc2[nH]c3c(C)c4cc[n+](C)cc4c(C)c3c2c1`, the inhibition is 102% (active). In the case of `Cc1ccc(Cc2cnc(N)s2)o1` it was 36.5% (active); in that of `CCN(CC)C(=O)CSc1nnc(-c2ccc(S(=O)(=O)NCc3ccccc3Cl)cc2)o1`, -2.99% (inactive).

On to `CC1CCN(S(=O)(=O)c2ccc(S(=O)(=O)NCc3ccco3)cc2)CC1`, for which the inhibition was 0.01% (inactive). In the case of `CCSc1nc(C)c(CCOc2cccc(C)c2)c(=O)[nH]1` it was -18.6% (inactive); in that of `COc1ccc(-n2c(SCC(=O)Nc3sc4c(c3C#N)CCCC4)nnc2-c2ccc(O)cc2)cc1`, 50.2% (active).

For `Cn1c(=O)[nH]c2c(c(C(=O)O)nn2C)c1=O`, the inhibition is -1.75% (inactive). `Cc1ccc2nc(-c3ccncc3)cc(C(=O)Nc3ccc(OC(F)F)cc3)c2c1`: the inhibition was 42% (active). In the case of `COC1=C/C(=C/c2c(N)n3nc(CC(=O)N4CCOCC4)sc3nc2=O)C=CC1=O` it was 16.1% (inactive).

On to `CC1(C)CC(=O)C2=C(C1)NCN(CCCN1CCOCC1)C2`, for which the inhibition was -5.59% (inactive). In the case of `COc1ccc(C2=Nc3ccccc3NC(=O)C2N(C(=O)c2cc3ccccc3[nH]2)c2ccccc2)cc1` (configuration not stated) it was 1.01% (inactive); in that of `CCOc1ccc(/C=C(/NC(=O)c2ccccc2)C(=O)NCCC(=O)O)cc1`, -10.6% (inactive). As to `CC1CC(C)CN(S(=O)(=O)c2cccc3nonc23)C1` (configuration not stated), the inhibition was 0.47% (inactive). With `CC(=O)Nc1ccc(C(=O)NNC(=O)CCCCC(=O)NNC(=O)c2ccc(NC(C)=O)cc2)cc1`, the inhibition was 2.24% (inactive). Regarding `COc1cc(C=NC2CCCCC2)ccc1O`, the inhibition was 4.95% (inactive). Regarding `CCCCC(c1nnnn1CS(=O)(=O)c1ccc(C)cc1)N1CCC(C(N)=O)CC1` (configuration not stated), the inhibition was -2.76% (inactive). Turning to `COc1cc(/C=N\NC(=O)c2nonc2N)c(OC)cc1Br`, the inhibition is 3.66% (inactive).

Turning to `O=C(O)c1ccccc1NC(=S)NC(NC(=O)c1ccccc1[N+](=O)[O-])C(Cl)(Cl)Cl` (configuration not stated), the inhibition is 0.72% (inactive).

For the compound `CCCNC(=O)C1(C)CCCN(Cc2cccc(C(F)(F)F)c2)C1` (configuration not stated), the inhibition is 1.08% (inactive). In the case of `CCOC(=O)C1(Cc2cccc(OC)c2)CCN(C(C)CC(C)(C)O)CC1` (configuration not stated) it was 0.5% (inactive); in that of `CC1(C)C=Cc2c(ccc3c2OC[C@@H](c2ccc(O)cc2O)C3)O1`, 1.92% (inactive); in that of `COc1ccc(N2CCN(C(=O)CNS(=O)(=O)c3ccc(C)c(C)c3)CC2)cc1`, -4.8% (inactive). For `CNS(=O)(=O)c1ccc(N2CCCC2=O)c([N+](=O)[O-])c1`, the inhibition is -1.32% (inactive). Take `Cc1cc(N(C)C)cc(C)[n+]1[O-]`: the inhibition is -2.98% (inactive). In the case of `CC1=CC(=NNS(=O)(=O)c2ccc([N+](=O)[O-])cc2)CC(C)(C)C1` it was 8.55% (inactive); in that of `CCC(C)N1C(=O)S/C(=C/c2ccc(Sc3nc4ccccc4[nH]3)o2)C1=O` (configuration not stated), 4.54% (inactive); in that of `COc1cccc(NC(=O)CN(C)C(=O)c2ccccc2CCc2ccccc2)c1`, 4.75% (inactive).

Take `COc1cc(/C=C2/C(=O)NN(c3cccc(Cl)c3)C2=O)cc(Br)c1O`: the inhibition was 44.4% (active). In the case of `O=C(NCC1CCCO1)/C(=C/c1ccc(Cl)cc1)NC(=O)c1ccccc1` (configuration not stated) it was -2.86% (inactive); in that of `Cc1ccccc1C(=O)NNC(=O)CN1C(=O)c2ccccc2C1=O`, 6.43% (inactive). Consider `C=CC(=O)Nc1ccc(Nc2ccnc(Nc3ccc(N4CCN(C)CC4)cc3)n2)cc1`, for which the inhibition is 103% (active). In the case of `CCCC/C=C/c1cccc2nncn12` it was -1.69% (inactive); in that of `CC[n+]1cc(C)ccc1/C=C/c1ccc(N(C)C)cc1`, 35.4% (active). In the case of `CCCNC(=O)c1ccc(N2CCC3(CC2)CC(c2cccc(Br)c2)=NO3)c(NC(=O)c2ccco2)c1` it was -1.32% (inactive); in that of `COc1ccccc1N1CCN(C(=O)C(=O)N/N=C/c2ccccc2F)CC1`, -1.85% (inactive). As for `O=C(CCN1C(=O)COc2ccccc21)NCCCN1CCN(c2ccc(F)cc2)CC1`, the inhibition is -4.53% (inactive). In the case of `O=C(O)CC(c1ccccc1F)N1Cc2ccccc2C1=O` (configuration not stated) it was -0.99% (inactive).

Consider `C#CCOCCOCCOCCNc1nc(N2CCN(C(=O)CCCCCCCCCCNC(=O)Cn3cc(CCCCCN)nn3)CC2)nc(N2CCN(C(=O)CCCCCCCCCCNC(=O)[C@H](CO)n3cc(CCCSC)nn3)CC2)n1`, for which the inhibition is 89% (active). Turning to `COc1cccc(/C=N/NC(=O)c2[nH]nc3c2CCc2ccccc2-3)c1O`, the inhibition is 67% (active). In the case of `O=C(Oc1c(-c2ccco2)oc2ccccc2c1=O)c1cccnc1` it was -1.72% (inactive). In the case of `O=C(COc1ccc(S(=O)(=O)N2CCCCC2)cc1)NCc1ccccn1` it was -4.23% (inactive); in that of `CC(C)Cn1c(N)c(C(=O)NCc2cccs2)c2nc3ccccc3nc21`, 36% (active). In the case of `CC/C(Cc1ccccc1)=N/NC(=O)CCn1nnc2ccccc21` it was 1.26% (inactive). Consider `Cc1ccccc1-n1nc(C)c2cc(C(=O)NC3CC3)sc21`, for which the inhibition is -0.46% (inactive). In the case of `CC(C)C1CC2=C(C(=O)OC(C)(C)O2)C(c2ccc(F)cc2)O1` (configuration not stated) it was 2.3% (inactive). In the case of `COc1ccc(NC(=O)CSc2nnc(Cc3ccccc3)c(=O)n2N)cc1` it was 2.76% (inactive); in that of `O=c1c2ccccc2c(-c2ccccc2)nn1-c1ccccn1`, 0.93% (inactive); in that of `Cc1cccc(-c2cnc(C(O)c3ccc4ccccc4c3)[nH]2)c1` (configuration not stated), 39.3% (active). In the case of `C/C(CC(=O)N1CCN(C=O)CC1)=N\NC(=O)c1ccc(Br)cc1` it was -6.38% (inactive); in that of `CCCC(=O)n1nc(NCc2ccc(OC)cc2)nc1NCc1ccc(OC)cc1`, 0.03% (inactive).

As for `Cc1sc2ncnc(SCC(=O)Nc3ccc(CN4CCCC4)cc3)c2c1C`, the inhibition was 108% (active).

On to `CCOC(=O)CN(C)S(=O)(=O)c1ccc(-c2cc(C(=O)OC)sc2C(F)(F)F)cc1`, for which the inhibition was 1.34% (inactive). In the case of `COc1ccc(Cc2nnc(SCC(=O)N(c3ccccc3)C(C)C)n(N)c2=O)cc1` it was 2.75% (inactive); in that of `CC(C)(C)C1C/C(=C/c2ccco2)C(=O)/C(=C/c2ccco2)C1` (configuration not stated), 41.2% (active); in that of `COC(=O)[C@@]12C[C@@H](CC(=O)NCc3cccc(C(F)(F)F)c3)C(=O)N(Cc3ccco3)C1=CCC(C)(C)C2`, 1.26% (inactive).

Take `NC(=O)c1c(NC(=O)CSc2nnc(-c3ccco3)n2N)sc2c1CCCC2`: the inhibition was 10.7% (inactive).

`COc1ccccc1CNC(=O)CCCNS(=O)(=O)c1cccc2nsnc12`: the inhibition was 1.39% (inactive). In the case of `O=C(Nc1ccncc1)c1cc(-c2ccccn2)nc2ccc(Br)cc12` it was 51.3% (active); in that of `Cn1c2ccccc2c2cc(/C=C(\NC(=O)c3ccccc3)C(=O)NCC(=O)O)ccc21`, 60.8% (active); in that of `CCCSc1nc2sc3c(c2c(=O)n1-c1ccc(OC)cc1)CCN(C)C3`, 7.27% (inactive).

Take `CNC(=O)/C(C#N)=C/c1c(F)cccc1Cl`: the inhibition is -0.2% (inactive).

One may read the inhibition as the drop in the measured response relative to a control, in per cent.

(Values after PubChem BioAssay AID651999 (Sanford-Burnham Center for Chemical Genomics, 2013).)
